# Organism: Rattus norvegicus
# Experiment: Inhibition of microvessel outgrowth in the rat aortic ring assay
# Format: functional, Aorta
# Set-up: concentration or dose not given beside the values
# In short: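 Aortic 1 mm cross-sections from 6–8-week-old male Sprague–Dawley rats, periadventitial fat removed, embedded between Matrigel layers (37 °C, 5% CO2). Cultured 24 h in EGM-II, then switched to EBM-II with 2% FBS, amphotericin B and gentamicin. Compounds in DMSO added to medium daily for 4 days (vehicle 0.5% DMSO; carboxyamidotriazole positive control). Microvessel growth photographed on day 5.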
row,SMILES,Inhibition
1,CC(C)(C)OC(=O)NCC(=O)OCN1C(=O)CCC(N2C(=O)c3ccccc3C2=O)C1=O (centres undefined),40.25%
2,NC(=O)C(CCC(=O)O)N1C(=O)c2ccccc2C1=O (centres undefined),15.25%
3,CC(C(=O)OCN1C(=O)CCC(N2C(=O)c3ccccc3C2=O)C1=O)N(C)C(=O)OC(C)(C)C (centres undefined),56.5%
4,[N-]=[N+]=NCN1C(=O)CCC(N2C(=O)c3ccccc3C2=O)C1=O (centres undefined),24.67%
5,CCC1(N2C(=O)c3c(F)c(F)c(F)c(F)c3C2=O)C(=O)NC(=O)N(c2ccccc2)C1=O (centres undefined),75.75%
6,Cl.NCC(=O)OCN1C(=O)CCC(N2C(=O)c3ccccc3C2=O)C1=O (centres undefined),71.33%
7,O=C1CCC(N2C(=O)c3ccc(O)c(O)c3C2=O)C(=O)N1 (centres undefined),10.25%
8,O=C1CCC(N2Cc3ccccc3C2=O)C(=O)N1 (centres undefined),11.25%
9,Nc1cccc2c1C(=O)N(C1CCC(=O)NC1=O)C2=O (centres undefined) [POMALIDOMIDE],5.5%
10,CCC1(N2C(=O)c3cccc([N+](=O)[O-])c3C2=O)C(=O)NC(=O)N(c2ccccc2)C1=O (centres undefined),1.75%
11,O=C1NC(=O)C(N2C(=O)c3ccccc3C2=O)CC1O (centres undefined),3.75%
12,NC(=O)CCC(C(=O)O)N1C(=O)c2ccccc2C1=O (centres undefined) [2-PHTHALIMIDOGLUTARAMIC ACID],1.75%
13,O=C1CCC(N2C(=O)c3ccccc3C2=O)C(=O)O1 (centres undefined),42%
14,CC(C)(C)OC(=O)C(C(=O)NC(C(=O)O)C(=O)O)N1C(=O)c2ccccc2C1=O (centres undefined),13.25%
15,O=C1c2ccccc2C(=O)N1c1cnc(O)nc1O,5.75%
16,O=C1CCC(N2C(=O)c3cc(O)c(O)cc3C2=O)C(=O)N1 (centres undefined),38.75%
17,O=C1c2c(F)c(F)c(F)c(F)c2C(=O)N1c1ccc(F)cc1F,39.75%
18,Cc1ccc(C)c2c1C(=O)N(c1ccc(F)cc1F)C2=O,18%
19,CC(C)CCCC(C)C1CCC2C3CC=C4CC(OC(=O)N5C(=O)CCC(N6C(=O)c7ccccc7C6=O)C5=O)CCC4(C)C3CCC12C (centres undefined),50%
20,O=C1c2ccccc2C(=O)N1c1ccc(F)cc1F,-4.75%

row,SMILES,Inhibition
1,O=C1CCC(NC(=O)C(C(=O)O)N2C(=O)c3ccccc3C2=O)C(=O)N1 (centres undefined),11.67%
2,CC(C)CCCC(C)C1CCC2C3CC=C4CC(OC(=O)CN5C(=O)CCC(N6C(=O)c7ccccc7C6=O)C5=O)CCC4(C)C3CCC12C (centres undefined),25.25%
3,NC(Cc1ccccc1)C(=O)OCN1C(=O)CCC(N2C(=O)c3ccccc3C2=O)C1=O (centres undefined),4%
4,O=C(O)CCC(NC(C(=O)O)N1C(=O)c2ccccc2C1=O)C(=O)O (centres undefined),25.75%
5,O=C1CC(N2C(=O)c3ccccc3C2=O)C(=O)N1 (centres undefined),9.75%
6,O=C1CCC(N2C(=O)c3ccccc3C2=O)C(=O)N1CO (centres undefined),21%
7,COCN1C(=O)CCC(N2C(=O)c3ccccc3C2=O)C1=O (centres undefined),13%
8,CC(C)C(N)C(=O)OCN1C(=O)CCC(N2C(=O)c3ccccc3C2=O)C1=O.Cl (centres undefined),88%
9,O=C1c2cccc([N+](=O)[O-])c2C(=O)N1c1cn(-c2ccccc2)c(=O)[nH]c1=O,-23.33%
10,O=C(O)C(C(=O)O)N1C(=O)c2ccccc2C1=O,-2%
11,CCC1(N2C(=O)c3ccccc3C2=O)C(=O)NC(=O)N(c2ccccc2)C1=O (centres undefined),-0.5%
12,NC(=O)c1ccc[n+](CN2C(=O)CCC(N3C(=O)c4ccccc4C3=O)C2=O)c1.[Cl-] (centres undefined),29.67%
13,O=C(O)CCC(C(=O)O)N1C(=O)c2ccccc2C1=O (centres undefined),10.75%
14,O=C(O)CN1C(=O)CCC(N2C(=O)c3ccccc3C2=O)C1=O (centres undefined),39.75%
15,COc1cc2c(cc1OC)C(=O)N(C1CCC(=O)NC1=O)C2=O (centres undefined),23.25%
16,O=C1NCCCC1N1C(=O)c2ccccc2S1(=O)=O (centres undefined) [SUPIDIMIDE],4.5%
17,CCOCN1C(=O)CCC(N2C(=O)c3ccccc3C2=O)C1=O (centres undefined),32%
18,CC(C)(C)OC(=O)NC(Cc1ccccc1)C(=O)OCN1C(=O)CCC(N2C(=O)c3ccccc3C2=O)C1=O (centres undefined),33.75%
19,O=C1c2c(F)c(F)c(F)c(F)c2C(=O)N1c1cnc(O)nc1O,15.25%

# Source: ChEMBL document CHEMBL1149154, “Comparative molecular field analysis and comparative molecular similarity indices analysis of thalidomide analogues as angiogenesis inhibitors” (2004)
